Legend:
[1] = test system: Plasmodium falciparum; assay: Inhibition of recombinant Plasmodium falciparum falcipain 2 at 10 uM preincubated for 10 mins before addition of Z-Phe-Arg-AMC substrate by fluorescence spectrophotometry
Method in brief: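 Soluble recombinant FP-2 (30 nM) preincubated with compound at 10 µM for 10 min at room temperature in 100 mM sodium acetate pH 5.5 with 10 mM DTT. Compound was diluted from DMSO stock. Z-Phe-Arg-AMC was then added (25 µM final), and fluorescence (ex 355/em 460 nm) was followed for 10 min at room temperature. % inhibition = [1 − Ftest/Fcontrol]×100; mean of three independent determinations.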

[2] = Inhibition of recombinant Plasmodium falciparum falcipain 2 incubated with compound for 10 mins before addition of Z-Phe-Arg-AMC substrate by fluorescence spectrophotometry
Method in brief: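 FP-2 (30 nM) was preincubated for 10 min at room temperature with a series of fixed compound concentrations (from DMSO stock) in 100 mM sodium acetate pH 5.5, 10 mM DTT. Z-Phe-Arg-AMC was added to 25 µM final and AMC fluorescence (355/460 nm) monitored 10 min. IC50 was determined only for compounds reaching ≥40% inhibition at 10 µM; values are means of three independent determinations.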

[3] = test system: Plasmodium falciparum; assay: Inhibition of recombinant Plasmodium falciparum falcipain 2 at 2 uM preincubated for 10 mins before addition of Z-Phe-Arg-AMC substrate by fluorescence spectrophotometry

| inhibition [1] | IC50 [2] | inhibition [3] | SMILES |
| --- | --- | --- | --- |
| 18% | – | – | COc1ccc(CNC(=O)Nc2cnc3ccccn3c2=O)cc1 |
| 46% | 19 µM | – | COc1ccc(N2CCN(C(=O)Nc3cnc4cc(C)ccn4c3=O)CC2)cc1 |
| 68% | 7 µM | – | O=C(NCCN1CCOCC1)Nc1cnc2ccc(Cl)cn2c1=O |
| 44% | 14 µM | – | O=C(NCCc1cccs1)Nc1cnc2ccccn2c1=O |
| 43% | – | – | COc1ccc(N2CCN(C(=O)Nc3cnc4ccccn4c3=O)CC2)cc1 |
| 36% | – | – | COc1ccc(N2CCN(C(=O)Nc3cnc4ccc(Cl)cn4c3=O)CC2)cc1 |
| 41% | 12 µM | – | O=C(Nc1cnc2ccc(Cl)cn2c1=O)N1CCN(c2ccccn2)CC1 |
| 63% | 6 µM | – | COCCNC(=O)Nc1cnc2cc(C)ccn2c1=O |
| 15% | – | – | CC(=O)NCCNC(=O)Nc1cnc2cc(C)ccn2c1=O |
| 12% | – | – | O=C(Nc1cnc2ccccn2c1=O)OCc1ccccc1 |
| – | 0.02 µM | 92% | CC(C)C[C@H](NC(=O)[C@H]1O[C@@H]1C(=O)O)C(=O)NCCCCN=C(N)N [E-64] |
| 6% | – | – | Cc1ccn2c(=O)c(C(=O)NCc3ccc(F)cc3)cnc2c1 |
| 31% | – | – | COCCNC(=O)Nc1cnc2ccccn2c1=O |
| 46% | 16 µM | – | CC(=O)NCCNC(=O)Nc1cnc2ccccn2c1=O |
| 37% | – | – | Cc1ccn2c(=O)c(NC(=O)N3CCN(c4ccccn4)CC3)cnc2c1 |
| 31% | – | – | Cc1ccn2c(=O)c(NC(=O)OCc3ccccc3)cnc2c1 |
| 18% | – | – | O=C(Nc1cnc2ccccn2c1=O)OCc1ccccn1 |
| 23% | – | – | Cc1ccn2c(=O)c(NC(=O)N3CCN(C(c4ccccc4)c4ccccc4)CC3)cnc2c1 |
| 46% | 15 µM | – | O=C(Nc1cnc2ccccn2c1=O)N1CCN(c2ccccn2)CC1 |
| 42% | 18 µM | – | Cc1ccn2c(=O)c(NC(=O)OCc3ccccn3)cnc2c1 |
| 25% | – | – | O=C(NCCCN1CCOCC1)Nc1cnc2ccccn2c1=O |
| 42% | 23 µM | – | O=C(NCCc1cccs1)Nc1cnc2ccc(Cl)cn2c1=O |
| 45% | 21 µM | – | Cc1ccn2c(=O)c(NC(=O)NCCc3cccs3)cnc2c1 |
| 24% | – | – | O=C(NCc1ccc2c(c1)OCO2)c1cnc2ccc(Cl)cn2c1=O |
| 27% | – | – | Cc1ccn2c(=O)c(NC(=O)NCCN3CCOCC3)cnc2c1 |
| 7% | – | – | O=C(NCc1ccc2c(c1)OCO2)c1cnc2ccccn2c1=O |
| 39% | – | – | O=C(NCc1ccc(Cl)cc1)Nc1cnc2ccccn2c1=O |

Source: ChEMBL document CHEMBL2157912, “Pyrido[1,2-a]pyrimidin-4-ones as antiplasmodial falcipain-2 inhibitors” (Bioorg Med Chem, 2012)
